Each structure is given as a SMILES string. Calls of active or inactive are those of the source. The rule behind the calls is not given here.

Series [1] concerns Mus musculus. Put plainly: Anxiolytic-like activity in Albino Swiss CD-1 mouse assessed as increase in number of punished crossings at 1.25 mg/kg, ip administered for 30 mins prior to test measured for 1 min by four-plate test. Type of series: functional, organism-based. A digest of the protocol: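 Four-plate test in mice; compounds or clorazepate given i.p. 30 min before testing, vehicle 0.9% NaCl; read-out was number of punished crossings; mean ± SEM, n = 8–10 mice per group; doses compared with one-way statistics (F) against vehicle.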

Series [2] has as its target T1, 5-hydroxytryptamine receptor 1A (Homo sapiens, UniProt P08908).
T1 sequence (P08908 whole entry): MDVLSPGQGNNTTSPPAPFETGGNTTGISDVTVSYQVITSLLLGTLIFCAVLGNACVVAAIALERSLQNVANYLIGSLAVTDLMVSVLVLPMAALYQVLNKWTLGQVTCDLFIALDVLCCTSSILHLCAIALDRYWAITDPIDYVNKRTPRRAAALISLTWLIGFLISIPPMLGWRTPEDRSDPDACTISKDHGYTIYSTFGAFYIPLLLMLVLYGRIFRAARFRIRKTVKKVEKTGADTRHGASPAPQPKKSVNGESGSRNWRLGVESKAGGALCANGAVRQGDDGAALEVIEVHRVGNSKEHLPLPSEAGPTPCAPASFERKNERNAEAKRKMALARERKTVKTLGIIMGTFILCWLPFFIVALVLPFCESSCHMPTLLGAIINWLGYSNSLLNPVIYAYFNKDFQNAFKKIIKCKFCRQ
Put plainly: Displacement of [3H]8-OH-DPAT from recombinant human 5-HT1A receptor expressed in HEK293 cell membranes after 60 mins by liquid scintillation counting method. (Displacement assays read how much labelled ligand stays bound in the presence of the test substance.)

For series [3], the system named is Mus musculus. Put plainly: Antidepressant-like activity in Albino Swiss CD-1 mouse assessed as immobility time at 5 mg/kg, ip administered 30 mins prior to test measured for last 4 mins of 6 mins observation by forced swim test (reference value: 153.9 to 201.9 secs). Type of series: functional.
Series [4] concerns Mus musculus. The series can be described thus: Antidepressant-like activity in Albino Swiss CD-1 mouse assessed as immobility time at 10 mg/kg, ip administered 30 mins prior to test measured for last 4 mins of 6 mins observation by forced swim test (reference value: 153.9 to 201.9 secs). Type of series: functional.
Series [5] relates to Mus musculus. The series can be described thus: Antidepressant-like activity in Albino Swiss CD-1 mouse assessed as immobility time at 20 mg/kg, ip administered 30 mins prior to test measured for last 4 mins of 6 mins observation by forced swim test (reference value: 153.9 to 201.9 secs). In kind it is functional.
Series [6] relates to Mus musculus. The series can be described thus: Anxiolytic-like activity in Albino Swiss CD-1 mouse assessed as increase in number of punished crossings at 2.5 mg/kg, ip administered for 30 mins prior to test measured for 1 min by four-plate test. In kind it is functional, organism-based. The essentials: (§1)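 Four-plate test in mice, i.p., 30 min before test; vehicle 0.9% NaCl; doses 1.25–10 mg/kg; number of punished crossings counted; mean ± SEM, n = 8–10 mice per group; ANOVA F statistics.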

Series [7] has as its system Mus musculus. The series can be described thus: Anxiolytic-like activity in Albino Swiss CD-1 mouse assessed as increase in number of punished crossings at 5 mg/kg, ip administered for 30 mins prior to test measured for 1 min by four-plate test. Type of series: functional, organism-based. A digest of the protocol: as §1
Series [8] relates to Mus musculus. Put plainly: Toxicity in Albino Swiss CD-1 mouse assessed as death at 100 mg/kg, ip. Type of series: organism-based. The note with it: in vivo. A digest of the protocol: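 Deaths counted in mice during maximal electroshock (MES) seizure testing after i.p. dosing, 6 mice per dose (3 or 1 at some top doses); recorded as number dead/number tested alongside protection and rotarod motor impairment (10 rpm); untreated control group included.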

In series [9] the test system is Mus musculus. The series can be described thus: Anticonvulsant activity in ip dosed Albino Swiss CD-1 mouse assessed as dose required to protect against 50 Hz current-induced seizure. Type of series: functional. The note with it: Swiss CD-1, ip.
Series [10] in a line: Neurotoxicity in ip dosed Albino Swiss CD-1 mouse assessed as minimum dose required to induce motor impairment treated 30 mins prior to test by rotarod test. Type of series: toxicity, organism-based. The note with it: in vivo. (In general: In the rotarod test animals must keep their balance on a rotating rod.)
Series [11] can be described thus: Protection index, ratio of TD50 for motor impairment in ip dosed Swiss albino CD-1 mouse to ED50 for protection against 50 Hz current-induced seizures in ip dosed Swiss albino CD-1 mouse. Type of series: toxicity, organism-based, Swiss CD-1. Conditions: in vivo, read-out: Ratio TD50/ED50.
The subject of series [12] is Mus musculus. The series can be described thus: Toxicity in Albino Swiss CD-1 mouse assessed as effect on locomotory activity at 1.25 to 5 mg/kg, ip administered for 30 mins prior to test measured for 1 min. Conditions: in vivo. In kind it is organism-based.
In series [13] the target is 5-hydroxytryptamine receptor 6 (Homo sapiens, UniProt P50406). Put plainly: Displacement of [3H]LSD from recombinant human 5-HT6 receptor expressed in CHO cells cell membranes at 10^-5 M after 60 mins by liquid scintillation counting method.
For series [14], the target named is 5-hydroxytryptamine receptor 7 (Homo sapiens, UniProt P34969). Put plainly: Displacement of [3H]LSD from recombinant human 5-HT7 receptor expressed in CHO cell membranes at 10^-5 M after 60 mins by liquid scintillation counting method.
For series [15], the target named is T2, Alpha-1A adrenergic receptor (Homo sapiens) (UniProt P35348).
T2 sequence (whole entry): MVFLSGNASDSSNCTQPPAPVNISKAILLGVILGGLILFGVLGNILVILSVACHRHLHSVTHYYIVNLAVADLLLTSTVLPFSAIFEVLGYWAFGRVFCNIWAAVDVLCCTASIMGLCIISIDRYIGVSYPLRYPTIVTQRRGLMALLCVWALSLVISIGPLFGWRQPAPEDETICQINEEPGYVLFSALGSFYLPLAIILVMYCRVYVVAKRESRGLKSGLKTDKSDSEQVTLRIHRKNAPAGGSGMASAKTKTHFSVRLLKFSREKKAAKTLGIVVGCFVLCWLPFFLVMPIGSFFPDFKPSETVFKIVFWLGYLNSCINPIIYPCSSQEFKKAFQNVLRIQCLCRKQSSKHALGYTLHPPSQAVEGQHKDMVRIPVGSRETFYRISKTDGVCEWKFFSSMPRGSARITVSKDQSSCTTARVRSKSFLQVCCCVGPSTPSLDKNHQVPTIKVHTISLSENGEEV
The series can be described thus: Displacement of [3H]prazosin from recombinant human alpha1 adrenoceptor expressed in CHO cell membranes at 10^-5 M after 30 mins by liquid scintillation counting method.

Chain of 5-hydroxytryptamine receptor 7 (P34969 whole entry): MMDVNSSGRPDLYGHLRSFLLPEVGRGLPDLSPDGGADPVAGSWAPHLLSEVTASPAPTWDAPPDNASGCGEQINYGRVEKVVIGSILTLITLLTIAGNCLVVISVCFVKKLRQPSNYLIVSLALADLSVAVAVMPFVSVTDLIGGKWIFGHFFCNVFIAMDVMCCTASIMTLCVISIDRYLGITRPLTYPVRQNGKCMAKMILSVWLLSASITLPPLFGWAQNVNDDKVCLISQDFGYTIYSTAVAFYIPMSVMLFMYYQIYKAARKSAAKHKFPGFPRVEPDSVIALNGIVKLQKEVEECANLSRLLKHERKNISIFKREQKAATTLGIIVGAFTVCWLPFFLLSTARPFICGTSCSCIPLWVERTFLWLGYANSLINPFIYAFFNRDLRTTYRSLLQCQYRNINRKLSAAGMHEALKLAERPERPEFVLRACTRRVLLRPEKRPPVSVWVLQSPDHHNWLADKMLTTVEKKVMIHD
Chain of 5-hydroxytryptamine receptor 6 (P50406 whole entry): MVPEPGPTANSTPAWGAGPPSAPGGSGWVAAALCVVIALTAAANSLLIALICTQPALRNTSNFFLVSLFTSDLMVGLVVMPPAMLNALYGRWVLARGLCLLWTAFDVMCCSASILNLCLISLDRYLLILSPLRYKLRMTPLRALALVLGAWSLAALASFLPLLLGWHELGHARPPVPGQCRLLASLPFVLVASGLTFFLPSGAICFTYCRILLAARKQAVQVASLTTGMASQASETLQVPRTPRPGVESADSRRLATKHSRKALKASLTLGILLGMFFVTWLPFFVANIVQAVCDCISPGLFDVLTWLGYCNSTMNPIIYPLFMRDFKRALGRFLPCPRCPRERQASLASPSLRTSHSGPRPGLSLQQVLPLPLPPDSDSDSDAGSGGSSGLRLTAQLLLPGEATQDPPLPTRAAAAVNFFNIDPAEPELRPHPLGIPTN

As to `O=C(O)C1N=C(c2ccccc2)c2cc(Cl)ccc2NC1=O` (stereo not given), in the series with Mus musculus [1], the outcome was Active.
Regarding `Cc1cc(C)c(OCCN2CCN(CCOCCO)CC2)c(C)c1.Cl.Cl`, the inhibitory constant (Ki) in series [2] came to 3.17 µM. The Time amounted to 152.5 s in the series with Mus musculus [3], 135.3 s with Mus musculus [4] and 128 s in the series on Mus musculus [5]. Moreover, the result in the series with Mus musculus [6] and in the series on Mus musculus [7] was Active. Moreover, the Activity entry with Mus musculus [8] and in the series with Mus musculus [12] was “Non-Toxic” in each case. Further, the median effective dose (ED50) with Mus musculus [9] stood at 45.4 mg/kg. In addition, the TD50 at 0.5 h in [10] stood at 85.3 mg/kg. Also, in series [11], the selectivity ratio worked out at 1.88. In addition, the inhibition result in series [13], in series [14] and in series [15] was “inactive” throughout.

Usually Ki stands for the equilibrium dissociation constant of an inhibitor or competing ligand from its target. In general, ED50 refers to the dose that gives a 50% effect, or the effect in half of the subjects. The term TD50 denotes the dose at which the toxic effect under study appears in half of the subjects.

(Values after ChEMBL document CHEMBL4190389, “Synthesis and activity of di- or trisubstituted N-(phenoxyalkyl)- or N-{2-[2-(phenoxy)ethoxy]ethyl}piperazine derivatives on the central nervous system” (Bioorg Med Chem Lett, 2018).)
